From ChEMBL document CHEMBL1155539, “Discovery of 4-[1-[([1-[4-(trifluoromethyl)benzyl]-1H-indol-7-yl]carbonyl)amino]cyclopropyl]benzoic acid (MF-766), a highly potent and selective EP4 antagonist for treating inflammatory pain” (Bioorg Med Chem Lett, 2010)

Legend:
Hepatocyte [1] = assay: Oxidative metabolism in human hepatocytes assessed as protein covalent binding after 2 hrs; type: ADME, cell-based
Method in brief: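 [3H]-labelled compound incubated with fresh rat or human hepatocytes for 2 h. Covalent protein binding was expressed as pmol-equiv/mg protein, and samples were checked for tritium loss by HPLC with radiometric detection.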

[2] = molecular target: Prostaglandin E2 receptor EP4 subtype (Homo sapiens, UniProt P35408); assay: Displacement of [3H]PGE2 from human prostanoid EP4 receptor expressed in HEK293-EBNA cells after 60 mins by scintillation counting in presence of 10% human serum; type: cell-based
Chain of Prostaglandin E2 receptor EP4 subtype (P35408 whole entry): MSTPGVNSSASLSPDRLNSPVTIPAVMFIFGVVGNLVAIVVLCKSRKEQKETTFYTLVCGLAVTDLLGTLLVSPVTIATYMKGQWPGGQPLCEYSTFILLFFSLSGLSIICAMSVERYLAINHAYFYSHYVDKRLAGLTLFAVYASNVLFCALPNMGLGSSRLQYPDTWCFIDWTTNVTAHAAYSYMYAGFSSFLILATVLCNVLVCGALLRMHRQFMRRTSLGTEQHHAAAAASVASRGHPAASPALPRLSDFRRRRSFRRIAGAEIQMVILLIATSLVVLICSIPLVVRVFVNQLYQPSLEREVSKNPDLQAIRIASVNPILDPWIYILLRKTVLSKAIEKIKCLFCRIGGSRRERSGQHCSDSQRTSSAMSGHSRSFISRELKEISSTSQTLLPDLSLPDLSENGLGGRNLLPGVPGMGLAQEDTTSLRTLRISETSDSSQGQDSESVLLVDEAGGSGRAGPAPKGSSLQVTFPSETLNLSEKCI

[3] = molecular target: T1, Prostaglandin D2 receptor 2 (Homo sapiens, UniProt Q9Y5Y4); assay: Displacement of [3H]PGD2 from human Prostanoid DP2 receptor expressed in HEK293-EBNA cells after 60 mins by scintillation counting; type: cell-based
T1 sequence (Q9Y5Y4 whole entry): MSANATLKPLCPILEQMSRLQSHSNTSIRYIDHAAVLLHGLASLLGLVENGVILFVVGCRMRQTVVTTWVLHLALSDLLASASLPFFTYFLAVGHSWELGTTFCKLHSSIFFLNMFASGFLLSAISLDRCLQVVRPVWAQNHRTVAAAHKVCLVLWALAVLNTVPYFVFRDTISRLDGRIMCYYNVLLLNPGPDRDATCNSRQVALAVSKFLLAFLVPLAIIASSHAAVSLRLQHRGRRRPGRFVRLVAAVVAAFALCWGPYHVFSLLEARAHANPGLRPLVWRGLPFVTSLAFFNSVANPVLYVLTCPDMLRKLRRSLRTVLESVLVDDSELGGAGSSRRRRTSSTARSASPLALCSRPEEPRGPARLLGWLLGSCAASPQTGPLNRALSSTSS

[4] = Elimination half life in Beagle dog at 1 mg/kg, iv and 4 mg/kg, po; conditions: in vivo, read-out: beta t1/2 (converted)
[5] = molecular target: T2, Prostaglandin E2 receptor EP3 subtype (Homo sapiens, UniProt P43115); assay: Displacement of [3H]PGE2 from human prostanoid EP3 receptor expressed in HEK293-EBNA cells after 60 mins by scintillation counting; type: cell-based
T2 sequence (P43115 whole entry): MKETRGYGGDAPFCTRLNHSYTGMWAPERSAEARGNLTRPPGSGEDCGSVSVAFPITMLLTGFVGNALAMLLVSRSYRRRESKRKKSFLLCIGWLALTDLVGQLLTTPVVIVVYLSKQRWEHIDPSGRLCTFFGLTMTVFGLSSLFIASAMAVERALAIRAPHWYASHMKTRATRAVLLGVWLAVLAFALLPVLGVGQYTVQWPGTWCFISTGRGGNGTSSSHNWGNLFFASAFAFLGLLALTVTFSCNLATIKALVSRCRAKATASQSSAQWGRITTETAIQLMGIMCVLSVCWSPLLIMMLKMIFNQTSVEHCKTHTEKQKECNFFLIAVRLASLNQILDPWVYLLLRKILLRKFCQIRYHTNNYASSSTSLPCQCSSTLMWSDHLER

Rattus norvegicus = assay: Antiinflammatory activity in rat assessed as inhibition of complete Freund's adjuvant-induced paw swelling administered daily once 9 days after adjuvant challenge measured on day 18; type: functional; conditions: read-out: ED50
Method in brief: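 Rat adjuvant-induced arthritis model with daily dosing in mg/kg/day. Dose groups were 0, 0.001, 0.01, 0.1 and 1 mg/kg, plus a non-AIA control group. Primary and secondary paw swelling were scored as % inhibition relative to vehicle-treated arthritic rats, and ED50 was estimated from the dose–response.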

Hepatocyte [6] = assay: Metabolic stability in human hepatocytes; type: ADME, cell-based
[7] = molecular target: Prostaglandin E2 receptor EP2 subtype (Homo sapiens, UniProt P43116); assay: Displacement of [3H]PGE2 from human prostanoid EP2 receptor expressed in HEK293-EBNA cells after 60 mins by scintillation counting; type: cell-based
Chain of Prostaglandin E2 receptor EP2 subtype (P43116 whole entry): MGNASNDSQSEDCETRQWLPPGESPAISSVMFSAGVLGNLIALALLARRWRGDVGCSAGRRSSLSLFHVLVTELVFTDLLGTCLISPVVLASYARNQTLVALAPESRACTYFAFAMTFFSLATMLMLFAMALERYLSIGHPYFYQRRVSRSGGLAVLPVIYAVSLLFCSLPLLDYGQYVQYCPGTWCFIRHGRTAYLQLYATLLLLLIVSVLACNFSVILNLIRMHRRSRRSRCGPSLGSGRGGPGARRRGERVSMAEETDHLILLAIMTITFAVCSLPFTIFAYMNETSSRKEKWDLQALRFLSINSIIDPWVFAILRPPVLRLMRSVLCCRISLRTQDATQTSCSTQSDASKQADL

Canis familiaris = assay: Bioavailability in Beagle dog at 1 mg/kg, iv and 4 mg/kg, po; conditions: in vivo
Prostacyclin receptor = Prostacyclin receptor (Homo sapiens, UniProt P43119); assay: Displacement of [3H]iloprost from human prostanoid IP receptor expressed in HEK293-EBNA cells after 60 mins by scintillation counting; type: cell-based
Chain of Prostacyclin receptor (P43119 whole entry): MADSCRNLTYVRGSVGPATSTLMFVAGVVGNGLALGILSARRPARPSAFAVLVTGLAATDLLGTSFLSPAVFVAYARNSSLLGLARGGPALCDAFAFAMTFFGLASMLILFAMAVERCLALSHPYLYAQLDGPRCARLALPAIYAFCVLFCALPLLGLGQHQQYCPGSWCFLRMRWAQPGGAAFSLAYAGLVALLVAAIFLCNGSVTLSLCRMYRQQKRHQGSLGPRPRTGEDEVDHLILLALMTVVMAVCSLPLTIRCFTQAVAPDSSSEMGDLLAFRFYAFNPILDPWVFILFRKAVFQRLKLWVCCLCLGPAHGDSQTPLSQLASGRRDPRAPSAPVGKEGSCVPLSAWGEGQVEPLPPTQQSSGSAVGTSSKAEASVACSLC

[8] = Drug level in complete Freund's adjuvant challenged rat administered daily once 9 days after adjuvant challenge measured on day 18 after 24 hrs post dose; type: ADME, organism-based; conditions: in vivo, read-out: Drug uptake
Method in brief: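 In a separate rat AIA experiment with daily dosing, plasma drug levels were measured 2 h and 24 h after the final dose.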

[9] = Metabolic stability in dog hepatocytes; type: ADME, cell-based, Canis lupus familiaris, Hepatocyte
Hepatocyte [10] = assay: Metabolic stability in rat hepatocytes; type: ADME, cell-based

Q: Which results are given for `O=C(O)c1ccc(C2(NC(=O)c3cccc4ccn(Cc5ccc(C(F)(F)F)cc5)c34)CC2)cc1`?
A: Activity (Hepatocyte [1]): 50 pmolequiv/mg; Ki [2]: 0.00034 µM; Ki [3]: > 21 µM; half-life [4]: 2.6 h; Ki [5]: 7.4 µM; ED50 (Rattus norvegicus): 0.004 mg/kg/day; Stability (Hepatocyte [6]): Stable; Ki [7]: 8 µM; F (Canis familiaris): 74%; Ki (Prostacyclin receptor): > 22 µM; concentration at 24 h [8]: 3.1 nM; Stability [9]: Stable; Stability (Hepatocyte [10]): Stable
